High-throughput results: PubChem, The Scripps Research Institute Molecular Screening Center
Shown are actives, neighbours in structure and some others; about 2.5% of the full set was active somewhere.
TCR CD3 inh – inhibitors of human TCR-CD3 interaction; TAMRA-labeled TCR probe fluorescence, biochemical; 0.37% of 360,000 active; AID 651800; inhibition, % at 9.4 µM; in the data active = inhibition above about 19%;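 also: recombinant mutant TCR 2C K166C tagged with TAMRA read by polarization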
SIAE inh – inhibitors of human sialic acid acetylesterase SIAE. inhibition, % at 9.66 µM. SIAE FP-Rh probe binding, fluorescence polarization. 0.69% of 370,000 active. Q9HAT2;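 active = inhibition above a cutoff: mean of compounds within the control limits plus 3 SD of those, cut at about 17% in these data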
Target sequence (Q9HAT2 whole entry, looked up): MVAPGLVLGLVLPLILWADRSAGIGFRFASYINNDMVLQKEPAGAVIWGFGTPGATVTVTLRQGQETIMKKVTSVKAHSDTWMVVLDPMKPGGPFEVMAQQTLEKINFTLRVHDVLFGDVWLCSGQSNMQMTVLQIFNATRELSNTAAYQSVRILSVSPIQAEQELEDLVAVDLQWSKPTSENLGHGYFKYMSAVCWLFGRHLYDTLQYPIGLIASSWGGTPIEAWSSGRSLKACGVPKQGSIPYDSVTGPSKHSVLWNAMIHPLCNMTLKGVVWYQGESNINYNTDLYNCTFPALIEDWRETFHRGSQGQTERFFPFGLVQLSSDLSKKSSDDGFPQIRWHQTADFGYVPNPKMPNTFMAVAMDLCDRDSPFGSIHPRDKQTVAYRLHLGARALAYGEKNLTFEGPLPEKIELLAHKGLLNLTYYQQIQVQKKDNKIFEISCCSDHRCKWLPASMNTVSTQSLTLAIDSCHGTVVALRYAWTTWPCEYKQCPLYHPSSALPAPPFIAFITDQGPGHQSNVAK
PRMT1 inh – blocks human protein arginine methyltransferase 1; Q99873; recombinant PRMT1, activity-based probe fluorescence polarization; inhibition, % at 2.79 µM; 1.3% of 370,000 active; AID 652257;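 active = inhibition above about 21% made by adding two undisclosed values, limit read from the data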
mABHD4 FP – inhibitors of mouse ABHD4 | Q8VD66 | purified mABHD4, FP-Rh probe fluorescence polarization | inhibition, % at 8.92 µM | 0.54% of 370,000 active;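 active = inhibition exceeding the mean over every tested compound plus 3 SD, cut at about 30% in these data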
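Assay system: mouse ABHD4 enzyme, wild type / Also added: fluorescent activity-based probe FP-Rh / Doses: single nominal dose of 8.92 µM, 0.89% DMSO final / Timing: 45 min compound pre-incubation plus 60 min probe step, 25 °C / Signal: FP readout, ex 525 nm / em 598 nm / Control set: S159A mutant/DMSO as 100%, compound-well median as 0%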
HTRA1 inh – blocks human HTRA1 serine peptidase. AID 504803. 0.5% of 340,000 active. inhibition, % at 5.96 µM. recombinant HTRA1, FP-rhodamine activity-based probe, fluorescence polarization; in the data active = inhibition above about 36%
PRMT1 confirm – confirmation of human PRMT1 inhibitors | shares compounds with PRMT1 inh | recombinant His-PRMT1, activity-based probe fluorescence polarization | inhibition, % at 2.79 µM | 42% of 3,300 active | AID 687036;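 active = mean inhibition across replicates above the hit cutoff derived for the earlier primary screen, cut at about 22% in these data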
Large screens that a line does not name were inactive (follow-up assays come after a bar, where shown).

NS(=O)(=O)c1ccc(NC(=S)NC2CCCC2)cc1	PRMT1 inh 34.3 | PRMT1 confirm inactive
CCn1c(SCC(N)=O)nc2cc(S(=O)(=O)N3CCOCC3)ccc21	none
O=C(Nc1ccc(Cl)cc1)OC1CCC12CCC(c1ccccc1)CC2 (stereo unspecified)	none (no result: TCR CD3 inh, HTRA1 inh)
Cc1oc(-c2ccc3c(c2)OCCO3)cc1C(=O)O	PRMT1 inh 42.3 | PRMT1 confirm inactive
CCOc1ccc(N2C(=O)CC(Sc3nc4ccc(OCC)cc4s3)C2=O)cc1 (stereo unspecified)	none
CC(=O)Nc1ccc(S(=O)(=O)Nc2nc3ccccc3nc2Nc2cccc(O)c2)cc1	none
COc1ccc(-c2cc(-c3ccccc3O)[nH]n2)cc1	none
CCC[n+]1c(C)sc2c(OC)ccc(OC)c21	PRMT1 inh 40 | PRMT1 confirm inactive
O=C(O)c1cc(-c2ccco2)nc2ccc(Br)cc12	PRMT1 inh 35.4 | PRMT1 confirm inactive
COc1ccccc1C(=O)N/C(=C/c1ccco1)C(=O)Nc1cccc(C(=O)O)c1	PRMT1 inh 28 | PRMT1 confirm inactive
COc1ccc(/C=C2/SC(=S)N(Cc3ccccc3)C2=O)cc1O	none
Cc1cc(C)cc(NC(=O)O[C@@H]2CC[C@@]34CCCN3C(=O)CCC[C@H]4C2)c1	none (no result: TCR CD3 inh, HTRA1 inh)
CN(C)[C@@H]1CCN(c2ccc3c(c2)O[C@@H]2CCN(C2)S3(=O)=O)C1	none (no result: TCR CD3 inh, HTRA1 inh)
Fc1cc(F)c(C2SCCN2C(=S)Nc2cccc(C(F)(F)F)c2)c(F)c1 (stereo unspecified)	PRMT1 inh 78 | PRMT1 confirm inactive
Nc1[nH]n2c(=O)c3c(nc2c1N=Nc1ccccc1)CCCC3	none
CCCC[C@H](C(=O)N(C)c1ccccc1)[C@@H](O)c1ccc(Cl)cc1	none (no result: TCR CD3 inh, HTRA1 inh)
COc1ccc(CCN(/C=C2\Sc3ccccc3C2=O)C(C)=O)cc1OC	PRMT1 inh 66.9 (no result: HTRA1 inh) | PRMT1 confirm 45.5
C[C@@H]1C(=O)N2N=Cc3ccccc3[C@H]2N2N=Cc3ccccc3[C@@H]12	none (no result: TCR CD3 inh, HTRA1 inh)
COc1ccccc1OCc1ccc(C(=O)NC(C)(C)C)o1	none
Cc1sc(NC(=O)CSc2nnc(C)c(=O)[nH]2)c(C#N)c1C	PRMT1 inh 27 | PRMT1 confirm 24
Cc1ccc(CN(C)C(=O)c2ccc3c(c2)NC(=O)CS3)o1	PRMT1 inh 40 | PRMT1 confirm inactive
O=C(Nc1ccn(CCCNCC2CCCO2)c(=O)n1)OCc1ccccc1 (stereo unspecified)	none
N#Cc1cccc(NC(=O)OC2CC3CC2[C@H]2CCCCN2C3)c1 (stereo partly specified)	none (no result: TCR CD3 inh, HTRA1 inh)
CC(C)[N+]1=C2C=CC=CC=C2SC12C([N+](=O)[O-])=CC(=[N+]([O-])[O-])C=C2[N+](=O)[O-] (stereo unspecified)	PRMT1 inh 37 | PRMT1 confirm inactive
O=C1CCC[C@H]2C[C@H](NCc3cccs3)CC[C@]23CCCN13	none (no result: TCR CD3 inh, HTRA1 inh)
COc1cc(/C=C2\C(=O)N(c3ccc(NC(C)=O)cc3)N=C2c2ccccc2)ccc1O	none
COCc1cccc(-c2cc(C(=O)OC)c3n(c2=O)CCC3)c1	none (no result: TCR CD3 inh, HTRA1 inh)
CC(C)(C)Nc1nc(N2CCCC2)nc(N2CCCC2)n1	none
Cc1ccc(NC(=O)c2cc(N3C(=O)C=CC3=O)ccc2N2CCOCC2)cc1	PRMT1 inh 91 | PRMT1 confirm 89
CCc1cc(C(=O)Nc2ccc(OC)nc2)sc1C	PRMT1 inh 26 | PRMT1 confirm inactive
CN1OC[C@@H]2CN(Cc3ccc4c(c3)OCO4)[C@H](c3ccc(-n4ccnc4)cc3)C[C@@H]21	none (no result: HTRA1 inh)
O=C(c1ccco1)N1CCN(C(=O)c2ccc(-c3ccc([N+](=O)[O-])cc3)o2)CC1	PRMT1 inh 30.2 | PRMT1 confirm 27.1
CCc1c(C(=O)Nc2ccccc2)c(C)[nH]c(=S)c1C#N	PRMT1 inh 43 | PRMT1 confirm 88
CCOC(=O)c1c(SCCN2CCCC2)n(-c2ccccc2)c(=S)n(-c2ccccc2)c1=O	PRMT1 inh 52 | PRMT1 confirm 40
Cc1ccc(-c2nc3cnccn3c2Nc2ccccc2)o1	PRMT1 inh 67 | PRMT1 confirm inactive
Cc1ccc(CN2CCCCC(NC(=O)c3ccc4ccccc4c3)C2=O)cc1 (stereo unspecified)	none (no result: TCR CD3 inh, HTRA1 inh)
COc1ccc(N(C)S(=O)(=O)c2cccc(C(=O)Nc3nnc(C4CC4)s3)c2)cc1	none
O=C(COc1ccccc1)Nc1nc(-c2ccncc2)cs1	PRMT1 inh 35 | PRMT1 confirm 34
